Measured values as given in ChEMBL document CHEMBL3271969, “2-pyridylimidazoles as inhibitors of xanthine oxidase” (J Med Chem, 1977).

Tests used:
[1] = target: T1, Xanthine dehydrogenase/oxidase (Bos taurus, UniProt P80457); experiment: Inhibition of bovine xanthine oxidase at 2 X 10^-5 M; details: cattle; for inhibition (INH): 20 µM
Method in brief: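 Bovine xanthine oxidase, diluted 1:300 to give ΔOD292 of 0.09–0.12 per min, starts the reaction in 0.05 M phosphate buffer pH 7.5 with hypoxanthine at 3×10^-5 M plus inhibitor.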

[2] = target: T1, Xanthine dehydrogenase/oxidase; experiment: Inhibition of bovine xanthine oxidase; details: read-out: I50
[3] = Dissociation constant, apparent pKa of the compound; format: physicochemical
[4] = Association constant, apparent pKa of the compound; format: physicochemical

T1 sequence (P80457 whole entry): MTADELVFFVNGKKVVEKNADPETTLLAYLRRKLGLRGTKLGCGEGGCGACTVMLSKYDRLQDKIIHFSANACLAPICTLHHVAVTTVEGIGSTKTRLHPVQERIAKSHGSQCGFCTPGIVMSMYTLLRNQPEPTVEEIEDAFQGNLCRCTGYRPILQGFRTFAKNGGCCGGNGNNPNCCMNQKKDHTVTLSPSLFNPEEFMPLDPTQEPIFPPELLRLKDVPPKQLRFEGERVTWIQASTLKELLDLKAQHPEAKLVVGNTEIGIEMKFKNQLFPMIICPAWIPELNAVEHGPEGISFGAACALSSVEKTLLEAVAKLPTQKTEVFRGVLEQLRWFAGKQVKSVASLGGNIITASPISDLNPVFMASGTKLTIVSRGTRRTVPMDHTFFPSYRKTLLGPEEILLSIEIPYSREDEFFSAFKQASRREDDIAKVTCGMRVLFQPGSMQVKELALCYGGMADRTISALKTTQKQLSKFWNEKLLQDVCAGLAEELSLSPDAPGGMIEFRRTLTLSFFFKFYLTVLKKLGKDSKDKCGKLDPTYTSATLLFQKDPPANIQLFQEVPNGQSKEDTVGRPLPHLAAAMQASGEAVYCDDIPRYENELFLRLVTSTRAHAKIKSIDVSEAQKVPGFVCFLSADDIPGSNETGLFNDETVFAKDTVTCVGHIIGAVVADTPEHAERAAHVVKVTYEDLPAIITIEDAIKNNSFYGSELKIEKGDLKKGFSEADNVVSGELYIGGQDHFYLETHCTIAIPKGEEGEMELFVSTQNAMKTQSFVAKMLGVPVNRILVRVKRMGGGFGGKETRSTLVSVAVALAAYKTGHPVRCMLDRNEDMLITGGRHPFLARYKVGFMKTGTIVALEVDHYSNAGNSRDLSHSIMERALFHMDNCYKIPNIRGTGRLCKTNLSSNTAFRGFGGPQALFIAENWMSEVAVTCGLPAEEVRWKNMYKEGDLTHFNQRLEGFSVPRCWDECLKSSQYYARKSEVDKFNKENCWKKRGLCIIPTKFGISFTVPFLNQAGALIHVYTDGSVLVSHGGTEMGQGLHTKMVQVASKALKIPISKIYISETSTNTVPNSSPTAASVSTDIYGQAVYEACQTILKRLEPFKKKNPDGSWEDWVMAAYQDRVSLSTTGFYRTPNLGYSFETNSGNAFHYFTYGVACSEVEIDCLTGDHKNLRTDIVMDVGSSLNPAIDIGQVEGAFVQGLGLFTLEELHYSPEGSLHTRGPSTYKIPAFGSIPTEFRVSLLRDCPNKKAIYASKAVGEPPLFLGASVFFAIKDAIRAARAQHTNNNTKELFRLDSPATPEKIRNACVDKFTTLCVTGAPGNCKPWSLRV

| IC50 [2] [µM] | inhibition (INH) [1] | Structure (SMILES) | other results |
| --- | --- | --- | --- |
| – | – | COC(=O)c1cnc(-c2ccncc2)[nH]1 | inhibition at 20 µM [1]: 10% |
| 5.8 | – | O=C(O)c1nc(-c2ccncc2)[nH]c1C(=O)O | – |
| – | Not Active | Cc1cnc(-c2cccnc2)[nH]1 | – |
| 40 | – | FC(F)(F)c1cnc(-c2cccnc2)[nH]1 | pKa [3]: 10.2; pKa [4]: 3.5 |
| – | Not Active | c1cc(-c2ncc[nH]2)ccn1 | – |
| 5.6 | – | N#Cc1cnc(-c2ccncc2)[nH]1 | – |
| – | Not Active | Clc1ccc2nc(-c3cccnc3)[nH]c2c1 | – |
| 2 | – | FC(F)(F)c1cnc(-c2ccncc2)[nH]1 | pKa [3]: 9.73; pKa [4]: 3.76 |
| – | Not Active | COC(=O)c1nc(-c2cccnc2)[nH]c1C(=O)OC | – |
| – | – | Clc1ccc2[nH]c(-c3ccncc3)nc2c1 | pKa [3]: 10; pKa [4]: 3.5 |
| – | Not Active | c1cncc(-c2nc3cccnc3[nH]2)c1 | – |
| 0.5 | – | N#Cc1nc(-c2ccncc2)[nH]c1C(N)=O | – |
| 35 | – | N#Cc1nc(-c2cccnc2)[nH]c1C#N | – |
| 1 | – | O=C(O)c1nc(-c2cccnc2)[nH]c1C(=O)O | – |
| – | – | Clc1nc(-c2cccnc2)[nH]c1Cl | inhibition at 20 µM [1]: 29% |
| – | Not Active | NC(=O)c1nc(-c2cccnc2)[nH]c1C(N)=O | – |
| – | – | NC(=O)c1nc(-c2ccncc2)[nH]c1C(N)=O | inhibition at 20 µM [1]: 14% |
| 15 | – | Clc1cc2nc(-c3ccncc3)[nH]c2cc1Cl | pKa [3]: 9.33; pKa [4]: 3 |
| – | – | O=C(O)c1cnc(-c2ccncc2)[nH]1 | inhibition at 20 µM [1]: 34% |
| – | Not Active | c1ccc2[nH]c(-c3ccncc3)nc2c1 | pKa [3]: 10.9; pKa [4]: 3.85 |
| 0.02 | – | N#Cc1nc(-c2ccncc2)[nH]c1C#N | – |
| – | Not Active | Cc1cnc(-c2ccncc2)[nH]1 | – |
| – | Not Active | COC(=O)c1nc(-c2ccncc2)[nH]c1C(=O)OC | pKa [3]: 7.15; pKa [4]: 3.98 |
| 20 | – | Brc1nc(-c2cccnc2)[nH]c1Br | – |
| – | – | c1cncc(-c2nc3cnccc3[nH]2)c1 | inhibition at 20 µM [1]: 23% |
| – | Not Active | c1cncc(-c2ncc[nH]2)c1 | – |
| 13 | – | c1cc(-c2nc3cnccc3[nH]2)ccn1 | – |
| – | Not Active | c1cnc2[nH]c(-c3ccncc3)nc2c1 | – |
| 1.3 | – | O=[N+]([O-])c1cnc(-c2cccnc2)[nH]1 | – |
| 0.35 | – | O=[N+]([O-])c1cnc(-c2ccncc2)[nH]1 | – |

| Structure (SMILES) | IC50 [2] [µM] | inhibition (INH) [1] | other results |
| --- | --- | --- | --- |
| O=[N+]([O-])c1c[nH]cn1 | – | Not Active | pKa [3]: 9 |
